Data on five molecules can be found in paper PMC4948672 (Cancer research, 2015).

In one data set the test system is CBP/p300 HAT activity. Particulars: cited from earlier work.
Data set [1] has as its target T1, BRD4(2) (Homo sapiens, UniProt O60885). Briefly: temperature shift assay. The format is binding. Particulars: second bromodomain of BRD4.
In data set [2] the test system is KASUMI-1 cells. Briefly: apoptosis, 7-AAD/AnnexinV staining. Particulars: prolonged exposure, day 5, liquid culture. Type of data set: cell-based, human.
Data set [3] deals with 12 human cell lines that form visible colonies in methylcellulose. Briefly: clonogenic growth in methylcellulose, human leukemic cell line panel. The format is cell-based. Particulars: all 12 colony-forming human leukemic lines.
In a further data set the target is isolated CBP bromodomain (Homo sapiens, UniProt Q92793). Briefly: NanoBRET, NanoLuc CBP bromodomain / Halo-tagged Histone H3.3. Particulars: read-out: cellular IC50, construct containing the bromodomain only. Type of data set: cell-based.
Chain of isolated CBP bromodomain (Q92793 1085-1192 limits assumed): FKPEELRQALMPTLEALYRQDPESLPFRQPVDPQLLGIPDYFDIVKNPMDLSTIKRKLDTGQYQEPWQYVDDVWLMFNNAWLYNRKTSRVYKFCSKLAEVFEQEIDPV
The next data set deals with p300 (Homo sapiens, UniProt Q09472). Nature of the data set: ChIP-PCR of p300 occupancy at TNFSF13B and ID2. The format is cell-based. Particulars: KASUMI-1, 3 µM.
Chain of p300 (Q09472 whole entry): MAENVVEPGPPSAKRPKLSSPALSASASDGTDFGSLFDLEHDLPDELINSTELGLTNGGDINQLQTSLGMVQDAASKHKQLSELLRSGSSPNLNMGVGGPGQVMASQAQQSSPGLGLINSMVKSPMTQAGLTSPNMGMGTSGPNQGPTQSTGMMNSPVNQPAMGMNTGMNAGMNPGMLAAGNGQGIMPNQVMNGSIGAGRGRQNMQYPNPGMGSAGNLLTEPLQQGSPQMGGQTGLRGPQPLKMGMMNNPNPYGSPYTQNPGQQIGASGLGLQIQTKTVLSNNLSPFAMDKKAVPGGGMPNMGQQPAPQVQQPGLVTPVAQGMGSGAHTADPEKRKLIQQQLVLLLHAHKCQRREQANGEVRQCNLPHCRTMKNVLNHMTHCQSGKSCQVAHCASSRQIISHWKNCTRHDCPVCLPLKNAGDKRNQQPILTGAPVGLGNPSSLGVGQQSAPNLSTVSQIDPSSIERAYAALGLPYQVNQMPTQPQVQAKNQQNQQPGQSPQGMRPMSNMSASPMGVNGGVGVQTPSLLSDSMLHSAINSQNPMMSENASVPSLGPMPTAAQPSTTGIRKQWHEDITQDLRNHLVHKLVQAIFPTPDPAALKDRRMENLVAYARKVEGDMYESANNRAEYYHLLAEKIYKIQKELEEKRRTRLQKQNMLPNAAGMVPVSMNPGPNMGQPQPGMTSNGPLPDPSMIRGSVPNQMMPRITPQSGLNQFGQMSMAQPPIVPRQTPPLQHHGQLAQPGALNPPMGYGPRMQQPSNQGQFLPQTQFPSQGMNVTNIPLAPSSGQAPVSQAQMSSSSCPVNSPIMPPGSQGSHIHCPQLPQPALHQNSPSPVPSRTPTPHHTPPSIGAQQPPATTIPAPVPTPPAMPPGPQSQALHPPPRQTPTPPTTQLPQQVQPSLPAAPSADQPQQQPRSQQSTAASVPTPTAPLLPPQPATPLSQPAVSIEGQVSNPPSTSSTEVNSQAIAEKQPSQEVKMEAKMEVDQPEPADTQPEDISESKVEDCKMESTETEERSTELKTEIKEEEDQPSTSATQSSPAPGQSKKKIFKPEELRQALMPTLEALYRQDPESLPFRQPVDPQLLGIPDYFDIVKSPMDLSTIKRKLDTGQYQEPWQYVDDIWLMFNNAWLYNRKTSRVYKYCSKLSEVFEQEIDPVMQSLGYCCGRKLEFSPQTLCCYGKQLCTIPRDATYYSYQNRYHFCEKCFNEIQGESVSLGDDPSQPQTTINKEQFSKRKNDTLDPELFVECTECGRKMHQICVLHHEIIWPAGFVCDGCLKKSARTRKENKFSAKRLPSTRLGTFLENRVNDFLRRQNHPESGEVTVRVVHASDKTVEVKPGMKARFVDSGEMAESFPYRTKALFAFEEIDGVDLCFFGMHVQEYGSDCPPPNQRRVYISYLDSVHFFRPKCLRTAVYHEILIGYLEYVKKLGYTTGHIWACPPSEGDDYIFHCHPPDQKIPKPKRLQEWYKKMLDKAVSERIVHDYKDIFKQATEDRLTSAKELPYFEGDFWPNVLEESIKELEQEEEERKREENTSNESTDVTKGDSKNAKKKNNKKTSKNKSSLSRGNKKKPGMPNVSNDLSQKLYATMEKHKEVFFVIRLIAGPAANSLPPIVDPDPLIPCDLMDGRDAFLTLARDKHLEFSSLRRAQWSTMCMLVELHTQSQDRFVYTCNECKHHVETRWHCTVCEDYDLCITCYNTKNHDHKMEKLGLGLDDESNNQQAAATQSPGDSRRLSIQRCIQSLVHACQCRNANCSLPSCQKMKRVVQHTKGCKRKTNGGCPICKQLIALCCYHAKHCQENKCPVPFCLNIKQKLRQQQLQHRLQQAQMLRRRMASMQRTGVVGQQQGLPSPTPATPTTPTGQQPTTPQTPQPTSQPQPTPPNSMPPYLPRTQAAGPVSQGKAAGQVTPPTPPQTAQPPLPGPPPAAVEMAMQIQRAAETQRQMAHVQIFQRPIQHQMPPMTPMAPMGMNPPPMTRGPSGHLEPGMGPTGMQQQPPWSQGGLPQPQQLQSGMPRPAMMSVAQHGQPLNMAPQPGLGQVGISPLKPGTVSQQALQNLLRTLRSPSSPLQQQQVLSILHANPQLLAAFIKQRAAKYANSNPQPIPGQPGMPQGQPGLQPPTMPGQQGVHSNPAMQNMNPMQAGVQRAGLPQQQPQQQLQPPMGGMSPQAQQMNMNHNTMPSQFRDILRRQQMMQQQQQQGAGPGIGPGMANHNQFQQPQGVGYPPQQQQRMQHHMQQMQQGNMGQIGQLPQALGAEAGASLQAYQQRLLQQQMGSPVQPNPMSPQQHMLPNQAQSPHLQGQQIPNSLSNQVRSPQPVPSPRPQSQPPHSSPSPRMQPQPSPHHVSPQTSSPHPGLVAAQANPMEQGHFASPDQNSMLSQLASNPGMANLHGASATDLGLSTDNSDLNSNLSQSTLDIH
In data set [4] the test system is primary blast cells from AML patients. Briefly: clonogenic growth of primary cells in methylcellulose. The format is cell-based, human. Particulars: five AML patients. The method, boiled down:
(§1)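 Primary human cells were grown in methylcellulose with test compound: CD34+ cells from healthy donors (n=3) or AML patient blasts (n=5). Colonies and cell numbers are expressed as mean percentage of vehicle-treated ±SD; ANOVA with Dunnett. Morphology was assessed by Giemsa-Wright stain after DMSO or 5 µM treatment.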

For a further data set, the system named is KASUMI-1. Briefly: clonogenic growth in methylcellulose. Particulars: dose dependent. Type of data set: cell-based, human. The method, boiled down: (§2)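 Human leukemic cell lines were plated in methylcellulose with different doses of test compound, and colony growth was scored. Counts are mean percentage of vehicle-treated ±SD, n=3; ANOVA with Dunnett multiple comparison.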

The subject of data set [5] is primary murine MLL-AF9+ leukemic blasts. Briefly: WST1 cytotoxicity assay. The format is cell-based, mouse. In a few lines: (§3)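 WST1 cytotoxicity assay. Cells were murine bone marrow cells immortalized by retroviral MLL-CBP expression, or MLL-AF9 leukemic blasts isolated from mice transplanted with bone marrow retrovirally expressing that oncogene. Signal was expressed as mean percentage of vehicle-treated cells ±SD, n=4; ANOVA with Dunnett multiple comparison.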
On the technique in general: Formazan colour is commonly taken as a measure of viable cells.

Data set [6] relates to MLL-CBP immortalized murine bone marrow cells. Nature of the data set: WST1 cytotoxicity assay. The format is cell-based, mouse. Particulars: significant cytotoxicity only at high concentrations and prolonged exposure. In a few lines: as §3
Data set [7] relates to primary murine MLL-AF9+ leukemic blasts. Nature of the data set: clonogenic re-plating assay in methylcellulose. Type of data set: cell-based, mouse. The method, boiled down: (§4)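 Methylcellulose colony formation with serial re-plating, using either MLL-CBP immortalized murine bone marrow progenitors or MLL-AF9 leukemic blasts treated with test compound. Colonies are expressed as mean percentage of vehicle-treated ±SD, n=2; ANOVA with Dunnett multiple comparison.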

For data set [8], the target named is T2, full-length CBP (Homo sapiens, UniProt Q92793). Type of data set: cell-based. Particulars: NanoBRET dose response. For orientation: BRET reads energy transfer from a luciferase to a nearby fluorophore.
T2 sequence (Q92793 whole entry): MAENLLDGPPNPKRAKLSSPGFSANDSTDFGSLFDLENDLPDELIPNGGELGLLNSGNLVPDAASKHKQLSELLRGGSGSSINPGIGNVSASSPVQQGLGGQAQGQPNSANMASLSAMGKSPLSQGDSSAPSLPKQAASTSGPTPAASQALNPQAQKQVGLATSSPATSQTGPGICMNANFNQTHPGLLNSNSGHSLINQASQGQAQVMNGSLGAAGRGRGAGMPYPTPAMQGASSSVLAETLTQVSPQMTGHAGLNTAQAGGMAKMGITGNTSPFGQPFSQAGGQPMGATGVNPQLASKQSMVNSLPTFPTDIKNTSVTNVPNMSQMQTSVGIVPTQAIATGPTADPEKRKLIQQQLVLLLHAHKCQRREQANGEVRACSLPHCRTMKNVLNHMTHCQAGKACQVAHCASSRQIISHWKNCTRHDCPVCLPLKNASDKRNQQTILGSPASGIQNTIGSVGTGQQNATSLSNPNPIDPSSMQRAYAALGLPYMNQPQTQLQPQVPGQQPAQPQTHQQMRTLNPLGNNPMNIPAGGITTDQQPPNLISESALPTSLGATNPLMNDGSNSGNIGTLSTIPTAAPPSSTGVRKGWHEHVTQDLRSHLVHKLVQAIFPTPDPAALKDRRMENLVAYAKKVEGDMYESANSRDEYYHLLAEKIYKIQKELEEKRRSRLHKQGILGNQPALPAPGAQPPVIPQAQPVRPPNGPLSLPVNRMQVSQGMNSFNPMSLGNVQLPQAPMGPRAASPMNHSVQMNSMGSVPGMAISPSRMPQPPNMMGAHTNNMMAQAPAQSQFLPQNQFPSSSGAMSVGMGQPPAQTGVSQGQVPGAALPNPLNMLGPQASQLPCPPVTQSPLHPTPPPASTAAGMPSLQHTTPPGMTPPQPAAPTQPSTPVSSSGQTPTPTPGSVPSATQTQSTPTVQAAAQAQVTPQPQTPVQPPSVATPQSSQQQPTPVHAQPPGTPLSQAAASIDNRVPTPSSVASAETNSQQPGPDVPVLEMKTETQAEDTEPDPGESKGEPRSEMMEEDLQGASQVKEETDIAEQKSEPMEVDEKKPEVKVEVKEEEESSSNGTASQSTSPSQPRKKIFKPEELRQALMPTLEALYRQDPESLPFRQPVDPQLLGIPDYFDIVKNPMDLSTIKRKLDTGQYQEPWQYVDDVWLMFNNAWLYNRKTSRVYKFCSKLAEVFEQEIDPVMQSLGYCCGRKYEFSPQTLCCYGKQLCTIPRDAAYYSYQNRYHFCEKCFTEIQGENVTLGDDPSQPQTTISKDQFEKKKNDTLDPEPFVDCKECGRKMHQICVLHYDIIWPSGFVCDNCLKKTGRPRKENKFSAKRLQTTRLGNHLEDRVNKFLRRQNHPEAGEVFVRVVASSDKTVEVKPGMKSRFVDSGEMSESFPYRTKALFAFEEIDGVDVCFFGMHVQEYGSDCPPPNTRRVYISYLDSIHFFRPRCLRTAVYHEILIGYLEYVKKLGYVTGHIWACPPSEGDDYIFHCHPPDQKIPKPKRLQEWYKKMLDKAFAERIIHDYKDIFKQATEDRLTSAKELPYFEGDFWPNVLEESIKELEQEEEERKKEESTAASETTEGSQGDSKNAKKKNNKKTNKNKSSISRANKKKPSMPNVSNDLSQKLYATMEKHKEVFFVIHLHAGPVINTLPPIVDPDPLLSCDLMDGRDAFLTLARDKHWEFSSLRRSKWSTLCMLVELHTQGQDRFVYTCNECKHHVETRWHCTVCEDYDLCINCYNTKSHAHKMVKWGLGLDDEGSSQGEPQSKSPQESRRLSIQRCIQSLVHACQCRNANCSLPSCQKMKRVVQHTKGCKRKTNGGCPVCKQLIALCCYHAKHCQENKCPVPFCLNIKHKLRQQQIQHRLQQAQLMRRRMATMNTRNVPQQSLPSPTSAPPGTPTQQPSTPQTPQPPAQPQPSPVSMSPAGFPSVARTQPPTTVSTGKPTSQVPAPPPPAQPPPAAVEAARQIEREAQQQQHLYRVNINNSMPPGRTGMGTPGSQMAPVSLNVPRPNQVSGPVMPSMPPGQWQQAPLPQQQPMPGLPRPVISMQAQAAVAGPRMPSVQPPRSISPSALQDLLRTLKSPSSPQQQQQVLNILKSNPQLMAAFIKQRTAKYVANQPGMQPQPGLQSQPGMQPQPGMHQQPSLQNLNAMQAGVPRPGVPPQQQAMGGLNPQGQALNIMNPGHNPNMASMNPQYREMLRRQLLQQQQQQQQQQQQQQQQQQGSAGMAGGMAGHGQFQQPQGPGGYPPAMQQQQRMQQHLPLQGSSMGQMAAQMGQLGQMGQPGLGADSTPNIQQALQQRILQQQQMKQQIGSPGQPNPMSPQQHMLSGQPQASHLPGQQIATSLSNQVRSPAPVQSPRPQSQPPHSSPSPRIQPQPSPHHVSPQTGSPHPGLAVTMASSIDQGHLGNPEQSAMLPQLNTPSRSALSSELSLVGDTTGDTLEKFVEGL
The test system of a further data set is MOLM13. Briefly: clonogenic growth in methylcellulose. The format is cell-based, human. Particulars: dose dependent. The method, boiled down:
as §2

Another data set deals with p300 bromodomain (Homo sapiens, UniProt Q09472). Nature of the data set: isothermal titration calorimetry. Type of data set: binding. Particulars: read-out: dissociation constant (KD); ITC, in solution. For orientation: Isothermal titration calorimetry measures the heat released or taken up as one component is titrated into another.
Chain of p300 bromodomain (Q09472 1049-1156 limits assumed): as the sequence (Q92793 1085-1192 limits assumed) above, with N47S, V73I, F93Y, A98S counted along it
Another data set has as its target full-length GFP-BRD4 (Homo sapiens, UniProt O60885). Briefly: NanoBRET, full-length BRD4. The format is cell-based.
In data set [9] the target is T1, BRD4(2). Nature of the data set: isothermal titration calorimetry. Type of data set: binding.
Data set [10] concerns the target T3, CBP bromodomain (Homo sapiens, UniProt Q92793). Nature of the data set: temperature shift assay. Type of data set: binding.
Data set [11] concerns the target T3, CBP bromodomain. Type of data set: binding. Particulars: read-out: dissociation constant (KD); ITC, in solution.
The target in data set [12] is T2, full-length CBP. Type of data set: cell-based. Particulars: GFP-tagged full-length CBP.
The subject of the next data set is MOLM13 cells. Nature of the data set: WST1 proliferation/survival assay, combination. The format is cell-based, human. Particulars: combination with doxorubicin.
In data set [13] the test system is peripheral CD34+ cells from healthy donors. Nature of the data set: clonogenic growth of primary cells in methylcellulose. Particulars: three healthy donors. The format is cell-based, human. In a few lines: as §1
The target of another data set is CBP (Homo sapiens, UniProt Q92793). Particulars: BLI.
Chain of CBP (Q92793 1085-1192 limits assumed): as the sequence (Q92793 1085-1192 limits assumed) above
For data set [14], the system named is KASUMI-1 cells. Briefly: cell cycle analysis by flow cytometry. The format is cell-based, human. Particulars: day 2 and 3, more pronounced at day 6.
Data set [15] deals with MLL-AF9+ AML cells. Nature of the data set: cell surface marker expression after liquid culture exposure. Type of data set: cell-based, mouse. Particulars: 5 µM, 3 days.
The test system of data set [16] is MLL-AF9 expressing blasts. Nature of the data set: extreme limiting dilution analysis. Particulars: 5µM for 3 days; vehicle 1/2.3. Type of data set: cell-based, mouse. The method, boiled down: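 MLL-AF9 leukemic blasts from diseased mice were exposed ex vivo to 5 µM test compound or DMSO for 3 days, then plated at limiting dilution (highest dose 10 cells). A limiting dilution model fitted on a log-fraction plot gave stem cell frequency with 95% confidence intervals. Groups were compared by an overall chi-square test.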

A short description of the next data set: pharmacokinetic study. The format is in vivo. Particulars: mice.
Another data set concerns 5HT1. Particulars: both stereoisomers; low µM region.
In the next data set the target is BRD4(1) (Homo sapiens, UniProt O60885). Briefly: isothermal titration calorimetry. Type of data set: binding.
Data set [17] relates to 12 stimulated primary human co-cultured cell types. Nature of the data set: BioMAP panel of stimulated primary co-cultured cell types. The format is cell-based. The method, boiled down: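 BioMAP profiling in four human haematopoietic co-culture systems, each treated with test compound: Sag and LPS (peripheral blood mononuclear cells with venular endothelial cells), BT (B cells with peripheral blood mononuclear cells), and IMphg (venular endothelial cells with M1 macrophages). Marker protein read-outs were monitored.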

Data set [18] relates to MLL-CBP immortalized murine bone marrow cells. Briefly: clonogenic growth and replating in methylcellulose. The format is cell-based, mouse. Particulars: more apparent upon re-plating. The method, boiled down: as §4
In a further data set the test system is SEM cells. Briefly: clonogenic growth in methylcellulose. Type of data set: cell-based, human. Particulars: dose dependent. In a few lines:
as §2

Data set [19] relates to bromodomains of the BET family members. Nature of the data set: BLI selectivity screen, panel of 42 bromodomains. The format is binding. Particulars: only BET family identified among 42 bromodomains.
The test system of data set [20] is KASUMI-1, MOLM13 and SEM cells. Nature of the data set: WST1 proliferation/survival assay, single agents and combinations. Type of data set: cell-based, human. Particulars: for activity alone in WST1 assay: single agent, different for each cell line.
For data set [21], the target named is T3, CBP bromodomain. Particulars: read-out: IC50 displacing H3K56ac from the CBP binding site; AlphaScreen, H3K56ac peptide.
For data set [22], the system named is 41 other members of the human bromodomain family. Nature of the data set: temperature shift assay, selectivity panel. Particulars: 41 other bromodomains. Type of data set: binding.
The target in another data set is α1A (Homo sapiens, UniProt P35348). Particulars: both stereoisomers; low µM region.
Data set [23] deals with MLL-AF9+ AML cells. Briefly: transplantation of pre-treated MLL-AF9+ AML cells into secondary recipients. Type of data set: in vivo, mice. Particulars: cells pre-treated 5 µM 3 days; 5-50 x 10^3 cells transplanted. In a few lines: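 Leukemic blasts were taken from mice that developed AML after transplantation of bone marrow retrovirally expressing MLL-AF9. Blasts were treated ex vivo with 5 µM test compound or DMSO for 3 days. Limiting doses (50 000, 10 000, 5 000, 500 cells) went into irradiated syngeneic secondary recipients, n=4/5 per group. Disease-free survival was compared by log-rank (Mantel-Cox) test.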

The target in the next data set is H3K56ac peptide. Briefly: ITC.

For orientation: ΔTm means the change in melting temperature against a reference sample. As usually defined, the IC50 is the concentration at which inhibition is half-maximal. A word on the Kd: it is the constant that tells how readily two partners part at equilibrium. What is called half-life is the time needed for the level to fall by half in the phase considered. Lower therefore signals rapid decline. Usually Cmax stands for the peak of the concentration-time curve.

“And” between values parts separate entries of the source, which are not always exact repeats. Identical values can stand only once.

T3 sequence (Q92793 1085-1192 limits assumed): as above

With `CC1=NN(c2ccc(C(=O)O)cc2)C(=O)/C1=C\c1ccc(-c2cc(C)c(C)cc2[N+](=O)[O-])o1` [C646], in the data set on CBP/p300 HAT activity, the HAT inhibitory activity entry is recorded as “low µM activity”.

Regarding `CCC(=O)N1CCOc2c(cc(-c3ccc(OC)c(OC)c3)cc2OC[C@H]2CCCN(C)C2)C1` [I-CBP112], on BRD4(2) [1], the ΔTm was 0.6 °C. In the data set with KASUMI-1 cells [2], the apoptosis entry is “signs of apoptosis”. Further, the clonogenic growth result in data set [3] is “significantly reduced”; in the data set on KASUMI-1, “significantly impaired”; with MOLM13, “significantly impaired”; in [18], “significantly reduced”; with SEM cells, “significantly impaired”. Besides, the IC50 came out at 600 ± 50 nM at isolated CBP bromodomain and 170 nM at CBP bromodomain [21]. Moreover, on p300 (8h), the “displacement of p300 from chromatin” value was “did not see significant displacement”. Also, the p300 occupancy entry on p300 (4 days, vs DMSO) is listed as “increased p300 occupancy”. The “number of colonies and cells in MC” value in data set [4] is recorded as “dose dependent reduction”. The cytotoxicity entry in [5] is “without significant cytotoxicity”. The cell survival result in data set [6] is on record as “did not affect cell survival”. For the same molecule, the “self-renewal in clonogenic re-plating” value in data set [7] was “significantly impaired”. Moreover, the “effect on recruitment of full-length CBP to chromatin” value at full-length CBP [8] is on record as “no significant effect”. Besides, the equilibrium dissociation constant (Kd) is 167 ± 8 nM at p300 bromodomain; 20 µM on BRD4(2) [9] (ITC); 151 ± 6 nM at CBP bromodomain [11]; 142 nM on CBP; 5.6 µM on BRD4(1) (ITC). Further, the “displacement of full-length BRD4” value at full-length GFP-BRD4 was “No displacement”. Moreover, the fold selectivity worked out at 132 fold at BRD4(2) [9] (CBP over BRD4(2), from ITC KDs) and 37 fold on BRD4(1) (CBP over BRD4(1), from ITC KDs). In addition, the “ΔTm (stabilization of melting temperature)” value at CBP bromodomain [10] is given as 7.8 ºC. Also, the FRAP recovery times entry on full-length CBP [12] is reported as “did not lead to decreased recovery times”. Besides, the synergism result in the data set on MOLM13 cells is on record as “less pronounced”. In addition, the “colony number in MC” value in data set [13] is reported as “did not affect”. Further, in the data set on KASUMI-1 cells [14], the cell cycle effect entry is given as “prominent G1 arrest”. In addition, the c-Kit/CD117 expression entry in the data set with MLL-AF9+ AML cells [15] was “slightly decreased”. Further, in the data set with MLL-AF9+ AML cells [15], the “granulocyte marker Gr-1 expression” value is “slightly decreased”. In [16], the “estimated stem cell frequency” value was “significant decrease and 1/13”. This molecule had an AUC in “pharmacokinetic study” (IP 3 mg/kg) of 384 ng/h/mL. Further, in “pharmacokinetic study” (IP 3 mg/kg), the half-life was determined as 36 ± 6 min. The “mean Cmax” value in the data set “pharmacokinetic study” (IP 3 mg/kg) is listed as 590 ng/mL. The “bioavailability F%” value in “pharmacokinetic study” (IP vs IV, (AUCt/Dip)/(AUC∞/Div)) is recorded as 114 ± 63%. Further, the blood clearance result in the data set “pharmacokinetic study” (IV 1.2 mg/kg) was “high”. Besides, the volume distribution entry in the data set “pharmacokinetic study” (IV 1.2 mg/kg) is recorded as “moderate”. Moreover, the Cmax in the data set “pharmacokinetic study” (read-out: mean Cmax, IP 3 mg/kg, n=3) is 1260 ± 740 nM. Moreover, the “interaction in selectivity panel” value in the data set on 5HT1 and at α1A was “weak interaction” each time. Besides, the “expression level of CCL2” value in data set [17] is “no effect”. Besides, the “expression level of Selectin (CD62)” value in data set [17] is reported as “no effect”. Further, the “expression of IL10” value in data set [17] is “down-regulated”. Moreover, in [17], the “expression of VCAM1/CD106” value is “down-regulated”. Further, the “secreted IgG” value in [17] was “up-regulated”. Further, the “off-target activity in BLI screen” value in [19] is “weak off-target activity”. For the same molecule, the “synergy (Chou-Talalay)” value is “strong synergy” in [20] (combination with JQ1) and “strong synergy” in data set [20] (combination with doxorubicin, except MOLM13). Besides, the ΔTm values entry in [22] is recorded as “low”. In addition, in the data set on MLL-AF9+ AML cells [23], the “time of disease development in recipient mice” value is “significantly later”.

Consider `Cc1sc2c(c1C)C(c1ccc(Cl)cc1)=N[C@@H](CC(=O)OC(C)(C)C)c1nnc(C)n1-2` [JQ1, reference compound], for which, in data set [17], the “expression of IL10” value is listed as “down-regulated”, the “expression of VCAM1/CD106” value was “down-regulated” and the “secreted IgG” value was “strongly down-regulated”. The “activity alone in WST1 assay” value in [20] was “low nM activity”.

Consider `COc1cccc2c1C(=O)c1c(O)c3c(c(O)c1C2=O)C[C@@](O)(C(=O)CO)C[C@@H]3O[C@H]1C[C@H](N)[C@H](O)[C@H](C)O1` [doxorubicin, reference compound], for which the “activity alone in WST1 assay” value in data set [20] is reported as “low nM activity”.

Turning to CBP bromodomain (domain or fragment), the Kd with H3K56ac peptide was 13.8 µM.
